Experiments:
[1] = Partition coefficient (logP); format: physicochemical; conditions: octanol/water
[2] = molecular target: Dopamine receptor; assay: In vitro inhibition of [3H]spiperone binding to Dopamine receptor D2 in Macaca nemestrina striatal membranes; set-up: species or system Striatum, Membrane
Summary of the method: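 Caudate tissue from adult Macaca nemestrina brains, homogenized in ice-cold 50 mM potassium phosphate pH 7.4, washed twice by centrifugation at 30000g and stored at -70 °C. Assay used 25-50 µg protein in 50 mM Tris-HCl, 120 mM NaCl, 5 mM CaCl2, 1 mM MgCl2, pH 7.4, with 0.2 nM [3H]spiperone for 30 min at 37 °C. Bound ligand was collected by filtration and counted by scintillation. Nonspecific binding was defined with 1 µM cis-flupenthixol. Ki was taken from competitive displacement.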

[3] = system: Rattus norvegicus; assay: In vivo tissue biodistribution behavior of high specific activity was determined in rat whole brain at 5 min postinjection of radiolabeled compound; format: ADME, organism-based
Summary of the method: (§1)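 Female Sprague-Dawley rats (200-250 g) under light ether anesthesia received 50-100 µCi of the 18F-labelled ligand (>1000 Ci/mmol) in 0.2 mL buffered saline into the femoral vein. Food and water were free until decapitation. Blood was drawn by cardiac puncture and the femur and brain regions were taken. Tissues were weighed and gamma counted. Values are %ID/g, mean ± SD of 4-5 rats.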

[4] = system: Rattus norvegicus; assay: In vivo tissue biodistribution behavior of high specific activity was determined in rat blood at 30 min postinjection of radiolabeled compound; format: ADME, organism-based; conditions: 0.5 h; summary of the method: as §1
[5] = system: Rattus norvegicus; assay: In vivo tissue biodistribution behavior of high specific activity was determined in rat blood at 5 min postinjection of radiolabeled compound; format: ADME, organism-based; summary of the method: as §1
[6] = system: Rattus norvegicus; assay: In vivo tissue biodistribution behavior of high specific activity was determined in rat bone at 30 min postinjection of radiolabeled compound; format: ADME, organism-based, Bone element; conditions: 0.5 h; summary of the method: as §1
[7] = system: Rattus norvegicus; assay: In vivo tissue biodistribution behavior of high specific activity was determined in rat bone at 5 min postinjection of radiolabeled compound; format: ADME, organism-based, Bone element; summary of the method: as §1
[8] = system: Rattus norvegicus; assay: In vivo tissue biodistribution behavior of high specific activity was determined in rat cerebellum at 30 min postinjection of radiolabeled compound; format: ADME, organism-based; conditions: 0.5 h; summary of the method: as §1
[9] = system: Rattus norvegicus; assay: In vivo tissue biodistribution behavior of high specific activity was determined in rat cerebellum at 5 min postinjection of radiolabeled compound; format: ADME, organism-based; summary of the method: as §1
[10] = system: Rattus norvegicus; assay: In vivo tissue biodistribution behavior of high specific activity was determined in rat striatum at 30 min postinjection of radiolabeled compound; format: ADME, organism-based; conditions: 0.5 h; summary of the method: as §1
[11] = system: Rattus norvegicus; assay: In vivo tissue biodistribution behavior of high specific activity was determined in rat striatum at 5 min postinjection of radiolabeled compound; format: ADME, organism-based; summary of the method: as §1
[12] = system: Rattus norvegicus; assay: In vivo tissue biodistribution behavior of high specific activity was determined in rat whole brain at 30 min postinjection of radiolabeled compound; format: ADME, organism-based; conditions: 0.5 h; summary of the method: as §1
[13] = system: Rattus norvegicus; assay: In vivo tissue biodistribution behavior of high specific activity was determined in rat whole brain at 60 min postinjection of radiolabeled compound; format: ADME, organism-based; conditions: 1 h; summary of the method: as §1
[14] = system: Rattus norvegicus; assay: In vivo tissue biodistribution behavior of high specific activity was determined in rat blood at 60 min postinjection of radiolabeled compound; format: ADME, organism-based; conditions: 1 h; summary of the method: as §1
[15] = system: Rattus norvegicus; assay: In vivo tissue biodistribution behavior of high specific activity was determined in rat bone at 60 min postinjection of radiolabeled compound; format: ADME, organism-based, Bone element; conditions: 1 h; summary of the method: as §1
[16] = system: Rattus norvegicus; assay: In vivo tissue biodistribution behavior of high specific activity was determined in rat cerebellum at 60 min postinjection of radiolabeled compound; format: ADME, organism-based; conditions: 1 h; summary of the method: as §1
[17] = system: Rattus norvegicus; assay: In vivo tissue biodistribution behavior of high specific activity was determined in rat striatum at 60 min postinjection of radiolabeled compound; format: ADME, organism-based; conditions: 1 h; summary of the method: as §1
[18] = In vivo tissue biodistribution behavior of high specific activity was determined in whole brain at 60 min postinjection of radiolabeled compound; format: ADME, organism-based; conditions: 1 h; summary of the method: as §1
[19] = Dissociation constant of the compound; value ranges from 0.81-1.2 nM; format: physicochemical

Compound: COc1c(Cl)cc(Cl)c(O)c1C(=O)NC[C@H]1CCCN1CCC(C)F (stereo not given in full)
- logP [1]: 1.5
- Ki [2]: 2620 nM

Compound: COc1c(Cl)cc(Cl)c(O)c1C(=O)NC[C@@H]1CCCN1CC[18F]
- Tissue concentration [3]: 0.52 % injected dose g-1
- Tissue concentration [4]: 0.07 % injected dose g-1
- Tissue concentration [5]: 0.16 % injected dose g-1
- Tissue concentration [6]: 0.23 % injected dose g-1
- Tissue concentration [7]: 0.2 % injected dose g-1
- Tissue concentration [8]: 0.05 % injected dose g-1
- Tissue concentration [9]: 0.42 % injected dose g-1
- Tissue concentration [10]: 0.09 % injected dose g-1
- Tissue concentration [11]: 0.62 % injected dose g-1
- Tissue concentration [12]: 0.06 % injected dose g-1

Compound: COc1c(Cl)cc(Cl)c(O)c1C(=O)NC[C@@H]1CCCN1CCCC[18F]
- Tissue concentration [3]: 0.71 % injected dose g-1
- Tissue concentration [13]: 0.06 % injected dose g-1
- Tissue concentration [4]: 0.09 % injected dose g-1
- Tissue concentration [5]: 0.21 % injected dose g-1
- Tissue concentration [14]: 0.06 % injected dose g-1
- Tissue concentration [6]: 0.24 % injected dose g-1
- Tissue concentration [7]: 0.22 % injected dose g-1
- Tissue concentration [15]: 0.39 % injected dose g-1
- Tissue concentration [8]: 0.08 % injected dose g-1
- Tissue concentration [9]: 0.58 % injected dose g-1
- Tissue concentration [16]: 0.05 % injected dose g-1
- Tissue concentration [10]: 0.12 % injected dose g-1
- Tissue concentration [11]: 0.87 % injected dose g-1
- Tissue concentration [17]: 0.09 % injected dose g-1
- Tissue concentration [12]: 0.1 % injected dose g-1

Compound: COc1c(Cl)cc(Cl)c(O)c1C(=O)NC[C@@H]1CCCN1CCC[18F]
- Tissue concentration [3]: 1.16 % injected dose g-1
- Tissue concentration [18]: 0.04 % injected dose g-1
- Tissue concentration [4]: 0.1 % injected dose g-1
- Tissue concentration [5]: 0.26 % injected dose g-1
- Tissue concentration [14]: 0.05 % injected dose g-1
- Tissue concentration [6]: 0.34 % injected dose g-1
- Tissue concentration [7]: 0.28 % injected dose g-1
- Tissue concentration [15]: 0.54 % injected dose g-1
- Tissue concentration [8]: 0.09 % injected dose g-1
- Tissue concentration [9]: 0.98 % injected dose g-1
- Tissue concentration [16]: 0.03 % injected dose g-1
- Tissue concentration [10]: 0.13 % injected dose g-1
- Tissue concentration [11]: 1.5 % injected dose g-1
- Tissue concentration [17]: 0.07 % injected dose g-1
- Tissue concentration [12]: 0.11 % injected dose g-1

Compound: COc1c(Cl)cc(Cl)c(O)c1C(=O)NC[C@@H]1CCCN1CCF
- logP [1]: 0.55
- Ki [2]: 159 nM

Compound: CCCCN1CCC[C@H]1CNC(=O)c1c(O)c(Cl)cc(Cl)c1OC
- logP [1]: 2.28
- Ki [2]: 41.1 nM

Compound: COc1c(Cl)cc(Cl)c(O)c1C(=O)NC[C@@H]1CCCN1CCC(C)F (stereo not given in full)
- logP [1]: 1.5
- Ki [2]: 2610 nM

Compound: COc1c(Cl)cc(Cl)c(O)c1C(=O)NC[C@@H]1CCCN1CCCCF
- logP [1]: 1.6
- Ki [2]: 88.5 nM

Compound: CCCN1CCC[C@H]1CNC(=O)c1c(O)c(Cl)cc(Cl)c1OC
- logP [1]: 1.75
- Ki [2]: 17.3 nM

Compound: COc1c(Cl)cc(Cl)c(O)c1C(=O)NC[C@@H]1CCCN1CCCF
- logP [1]: 1.07
- Ki [2]: 130 nM

Compound: CCN1CCC[C@H]1CNC(=O)c1c(O)c(Cl)cc(Cl)c1OC [RACLOPRIDE]
- Kd [19]: 0.81 nM

From ChEMBL document CHEMBL1124901 (J Med Chem, 1990)
